Measured values: ChEMBL document CHEMBL1157589, “Antifungal 3,5-disubstituted furanones: From 5-acyloxymethyl to 5-alkylidene derivatives” (Bioorg Med Chem, 2010)
Values after ≈ are worked out from the molar mass of the structure shown.

Experiments:
Pichia kudriavzevii [1] = experiment: Antifungal activity against Candida krusei ATCC 6258 after 24 hrs by microdilution method; type: functional; details: ATCC 6258, 24 h
Method in brief: (§1)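 Yeasts held on Sabouraud dextrose agar. MIC by NCCLS M27-A broth microdilution in RPMI 1640 with L-glutamine, buffered with 0.165 M MOPS to pH 7.0. Compounds in DMSO (≤2% final), twofold dilutions 500–0.48. Final inoculum 5 × 10³ ± 0.2 cfu mL⁻¹. Incubated at 35 °C; absorbance at 540 nm read at 24 and 48 h. MIC is 80% growth inhibition versus control; run twice in duplicate.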

Trichosporon beigelii [2] = experiment: Antifungal activity against Trichosporon beigelii 1188 after 24 hrs by microdilution method; type: functional; details: Trichosporon beigelii, 1188, 24 h; method in brief: as §1
Candida albicans [3] = experiment: Antifungal activity against Candida albicans ATCC 90028 after 48 hrs by microdilution method; type: functional; details: ATCC 90028, 48 h; method in brief: as §1
Pichia kudriavzevii [4] = experiment: Antifungal activity against Candida krusei E28 after 48 hrs by microdilution method; type: functional; details: E28, 48 h; method in brief: as §1
Trichosporon beigelii [5] = experiment: Antifungal activity against Trichosporon beigelii 1188 after 48 hrs by microdilution method; type: functional; details: Trichosporon beigelii, 1188, 48 h; method in brief: as §1
Candida tropicalis [6] = experiment: Antifungal activity against Candida tropicalis 156 after 48 hrs by microdilution method; type: functional; details: Candida tropicalis, 156, 48 h; method in brief: as §1
Candida tropicalis [7] = experiment: Antifungal activity against Candida tropicalis 156 after 24 hrs by microdilution method; type: functional; details: Candida tropicalis, 156, 24 h; method in brief: as §1
Lichtheimia corymbifera [8] = experiment: Antifungal activity against Absidia corymbifera 272 after 48 hrs by microdilution method; type: functional; details: Lichtheimia corymbifera, 272, 48 h
Method in brief: (§2)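 Filamentous strains held on Sabouraud dextrose agar. NCCLS M27-A broth microdilution in RPMI 1640 with L-glutamine and 0.165 M MOPS, pH 7.0. DMSO diluent ≤2% final; twofold dilutions 500–0.48. Inoculum 5 × 10³ ± 0.2 cfu mL⁻¹ final.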

HL-60 = experiment: Cytostatic activity against human HL60 cells after 72 hrs by XTT assay; type: functional, cell-based
Method in brief: (§3)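 Leukemia cells (L1210 ATCC CCL 219, CCRF-CEM ATCC CCL 119, HL-60 ATCC CCL 240) grown in 24-well plates in RPMI 1640 with fetal calf serum. Growth assessed 72 h after drug addition. Viability measured by XTT spectrophotometric assay; potency given as IC50.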

Pichia kudriavzevii [9] = experiment: Antifungal activity against Candida krusei E28 after 24 hrs by microdilution method; type: functional; details: E28, 24 h; method in brief: as §1
Candida albicans [10] = experiment: Antifungal activity against Candida albicans ATCC 90028 after 24 hrs by microdilution method; type: functional; details: ATCC 90028, 24 h; method in brief: as §1
[11] = tested on: Trichophyton mentagrophytes; experiment: Antifungal activity against Trichophyton mentagrophytes 445 after 72 hrs by microdilution method; type: functional; details: Trichophyton mentagrophytes, 445, 72 h
Method in brief: (§4)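 Dermatophyte held on Sabouraud dextrose agar. M27-A microdilution in MOPS-buffered (0.165 M, pH 7.0) RPMI 1640 with L-glutamine. DMSO ≤2% final; twofold dilutions 500–0.48. Inoculum 5 × 10³ ± 0.2 cfu mL⁻¹ final. Incubated at 35 °C; MIC read visually at 72 and 120 h as 80% inhibition of control growth; determined twice in duplicate.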

Nakaseomyces glabratus [12] = experiment: Antifungal activity against Candida glabrata 20/I after 48 hrs by microdilution method; type: functional; method in brief: as §1
Candida albicans [13] = experiment: Antifungal activity against Candida albicans ATCC 44859 after 48 hrs by microdilution method; type: functional; details: ATCC 44859, 48 h; method in brief: as §1
Aspergillus fumigatus [14] = experiment: Antifungal activity against Aspergillus fumigatus 231 after 48 hrs by microdilution method; type: functional; details: Aspergillus fumigatus, 231, 48 h; method in brief: as §2
CCRF-CEM = experiment: Cytostatic activity against human CCRF-CEM cells after 72 hrs by XTT assay; type: functional, cell-based; method in brief: as §3
Clavispora lusitaniae [15] = experiment: Antifungal activity against Candida lusitaniae 2446/I after 48 hrs by microdilution method; type: functional; method in brief: as §1
Clavispora lusitaniae [16] = experiment: Antifungal activity against Candida lusitaniae 2446/I after 24 hrs by microdilution method; type: functional; method in brief: as §1
Aspergillus fumigatus [17] = experiment: Antifungal activity against Aspergillus fumigatus 231 after 24 hrs by microdilution method; type: functional; details: Aspergillus fumigatus, 231, 24 h; method in brief: as §2
Candida parapsilosis [18] = experiment: Antifungal activity against Candida parapsilosis ATCC 22019 after 48 hrs by microdilution method; type: functional; details: Lodderomyces parapsilosis, ATCC 22019, 48 h; method in brief: as §1
Pichia kudriavzevii [19] = experiment: Antifungal activity against Candida krusei ATCC 6258 after 48 hrs by microdilution method; type: functional; details: ATCC 6258, 48 h; method in brief: as §1
Nakaseomyces glabratus [20] = experiment: Antifungal activity against Candida glabrata 20/I after 24 hrs by microdilution method; type: functional; method in brief: as §1
[21] = tested on: Trichophyton mentagrophytes; experiment: Antifungal activity against Trichophyton mentagrophytes 445 after 120 hrs by microdilution method; type: functional; details: Trichophyton mentagrophytes, 445, 120 h; method in brief: as §4
Candida albicans [22] = experiment: Antifungal activity against Candida albicans ATCC 44859 after 24 hrs by microdilution method; type: functional; details: ATCC 44859, 24 h; method in brief: as §1
Lichtheimia corymbifera [23] = experiment: Antifungal activity against Absidia corymbifera 272 after 24 hrs by microdilution method; type: functional; details: Lichtheimia corymbifera, 272, 24 h; method in brief: as §2
Candida parapsilosis [24] = experiment: Antifungal activity against Candida parapsilosis ATCC 22019 after 24 hrs by microdilution method; type: functional; details: Lodderomyces parapsilosis, ATCC 22019, 24 h; method in brief: as §1
HeLa S3 [25] = experiment: Cytostatic activity against human HeLaS3 cells after 72 hrs by XTT assay; type: functional, cell-based
[26] = Chemical stability in DMSO solution at 4.7 mg after 24 hrs in room temperature by HPLC analysis; type: physicochemical
[27] = Chemical stability in tetrahydrofuran solution at 4.7 mg after 24 hrs in room temperature by HPLC analysis; type: physicochemical
HeLa S3 [28] = experiment: Cytostatic activity against human HeLaS3 cells after 48 hrs by XTT assay; details: hela s3
L1210 = experiment: Cytostatic activity against mouse L1210 cells after 72 hrs by XTT assay; type: functional, cell-based; details: l1210; method in brief: as §3

MIC80 (Pichia kudriavzevii [1]) | MIC80 (Trichosporon beigelii [2]) | MIC80 (Candida albicans [3]) | MIC80 (Pichia kudriavzevii [4]) | MIC80 (Trichosporon beigelii [5]) | MIC80 (Candida tropicalis [6]) | MIC80 (Candida tropicalis [7]) | MIC80 (Lichtheimia corymbifera [8]) | MIC80 (Pichia kudriavzevii [9]) | MIC80 (Candida albicans [10]) | MIC80 [11] | MIC80 (Nakaseomyces glabratus [12]) | MIC80 (Candida albicans [13]) | MIC80 (Aspergillus fumigatus [14]) | MIC80 (Clavispora lusitaniae [15]) | MIC80 (Clavispora lusitaniae [16]) | MIC80 (Aspergillus fumigatus [17]) | MIC80 (Candida parapsilosis [18]) | MIC80 (Pichia kudriavzevii [19]) | MIC80 (Nakaseomyces glabratus [20]) | SMILES | other results
250 µM (≈ 70.8 µg/mL) | 62.5 µM (≈ 17.7 µg/mL) | 31.2 µM (≈ 8.85 µg/mL) | 500 µM (≈ 142 µg/mL) | 125 µM (≈ 35.4 µg/mL) | 62.5 µM (≈ 17.7 µg/mL) | 62.5 µM (≈ 17.7 µg/mL) | 250 µM (≈ 70.8 µg/mL) | 250 µM (≈ 70.8 µg/mL) | 31.2 µM (≈ 8.85 µg/mL) | 31.2 µM (≈ 8.85 µg/mL) | 125 µM (≈ 35.4 µg/mL) | 31.2 µM (≈ 8.85 µg/mL) | 62.5 µM (≈ 17.7 µg/mL) | 125 µM (≈ 35.4 µg/mL) | 62.5 µM (≈ 17.7 µg/mL) | 31.2 µM (≈ 8.85 µg/mL) | 250 µM (≈ 70.8 µg/mL) | 250 µM (≈ 70.8 µg/mL) | 125 µM (≈ 35.4 µg/mL) | COCC1C=C(c2ccc(Br)cc2)C(=O)O1 (centres undefined) | IC50 (HL-60; Homo sapiens, HL-60, 72 h, read-out: IC50): 16 µM; IC50 (CCRF-CEM; Homo sapiens, CCRF-CEM, 72 h, read-out: IC50): 2.21 µM; MIC80 [21]: 31.2 µM (≈ 8.85 µg/mL); MIC80 (Candida albicans [22]): 15.6 µM (≈ 4.42 µg/mL); MIC80 (Lichtheimia corymbifera [23]): 125 µM (≈ 35.4 µg/mL); MIC80 (Candida parapsilosis [24]): 125 µM (≈ 35.4 µg/mL); IC50 (HeLa S3 [25]): Not Active
3.9 µM (≈ 1.21 µg/mL) | 7.81 µM (≈ 2.43 µg/mL) | 3.9 µM (≈ 1.21 µg/mL) | 7.81 µM (≈ 2.43 µg/mL) | 7.81 µM (≈ 2.43 µg/mL) | 7.81 µM (≈ 2.43 µg/mL) | 7.81 µM (≈ 2.43 µg/mL) | 15.6 µM (≈ 4.86 µg/mL) | 7.81 µM (≈ 2.43 µg/mL) | 3.9 µM (≈ 1.21 µg/mL) | 1.95 µM (≈ 0.607 µg/mL) | 1.95 µM (≈ 0.607 µg/mL) | 1.95 µM (≈ 0.607 µg/mL) | 3.91 µM (≈ 1.22 µg/mL) | 7.81 µM (≈ 2.43 µg/mL) | 3.9 µM (≈ 1.21 µg/mL) | 0.98 µM (≈ 0.305 µg/mL) | 15.6 µM (≈ 4.86 µg/mL) | 7.81 µM (≈ 2.43 µg/mL) | 1.95 µM (≈ 0.607 µg/mL) | CC(=O)OCC1C=C(c2ccc(Br)cc2)C(=O)O1 (centres undefined) | Stability [26]: < 3 h; Stability [27]: Stable; MIC80 [21]: 3.9 µM (≈ 1.21 µg/mL); MIC80 (Candida albicans [22]): 0.49 µM (≈ 0.152 µg/mL); MIC80 (Lichtheimia corymbifera [23]): 7.81 µM (≈ 2.43 µg/mL); MIC80 (Candida parapsilosis [24]): 3.9 µM (≈ 1.21 µg/mL)
> 125 µM | > 125 µM | > 125 µM | > 125 µM | > 125 µM | > 125 µM | > 125 µM | > 125 µM | > 125 µM | > 125 µM | > 125 µM | > 125 µM | > 125 µM | > 125 µM | > 125 µM | > 125 µM | > 125 µM | > 125 µM | > 125 µM | > 125 µM | O=C1O/C(=C\c2ccccc2)C=C1c1ccc(Br)cc1 | IC50 (HL-60; hl-60): Not Active; IC50 (HeLa S3 [28]): Not Active; IC50 (L1210): Not Active; IC50 (CCRF-CEM; ccrf-cem): Not Active; MIC80 [21]: > 125 µM; MIC80 (Candida albicans [22]): > 125 µM; MIC80 (Lichtheimia corymbifera [23]): > 125 µM; MIC80 (Candida parapsilosis [24]): > 125 µM
125 µM (≈ 36.9 µg/mL) | 125 µM (≈ 36.9 µg/mL) | 250 µM (≈ 73.8 µg/mL) | 250 µM (≈ 73.8 µg/mL) | 125 µM (≈ 36.9 µg/mL) | 250 µM (≈ 73.8 µg/mL) | 125 µM (≈ 36.9 µg/mL) | 62.5 µM (≈ 18.4 µg/mL) | 250 µM (≈ 73.8 µg/mL) | 125 µM (≈ 36.9 µg/mL) | 31.2 µM (≈ 9.22 µg/mL) | 250 µM (≈ 73.8 µg/mL) | 125 µM (≈ 36.9 µg/mL) | 250 µM (≈ 73.8 µg/mL) | 250 µM (≈ 73.8 µg/mL) | 125 µM (≈ 36.9 µg/mL) | 125 µM (≈ 36.9 µg/mL) | 125 µM (≈ 36.9 µg/mL) | 250 µM (≈ 73.8 µg/mL) | 62.5 µM (≈ 18.4 µg/mL) | O=C1O/C(=C\CCO)C=C1c1ccc(Br)cc1 | IC50 (HL-60; hl-60): Not Active; IC50 (HeLa S3 [28]): Not Active; IC50 (L1210): Not Active; IC50 (CCRF-CEM; ccrf-cem): Not Active; MIC80 [21]: 31.2 µM (≈ 9.22 µg/mL); MIC80 (Candida albicans [22]): 62.5 µM (≈ 18.4 µg/mL); MIC80 (Lichtheimia corymbifera [23]): 62.5 µM (≈ 18.4 µg/mL); MIC80 (Candida parapsilosis [24]): 125 µM (≈ 36.9 µg/mL)
